From ChEMBL document CHEMBL2434928, “New derivatives of salicylamides: Preparation and antimicrobial activity against various bacterial species” (2013) come the findings set out here.

Format in all cases: functional
The test system of test [1] is Mycolicibacterium smegmatis. The test can be described thus: Antimycobacterial activity against Mycobacterium smegmatis ATCC 700084 after 3 days. As to conditions: ATCC 700084, 72 h. The method in brief:
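Middlebrook 7H9 plus ADC broth microdilution MIC, with compounds in DMSO. Colonies were suspended in sterile water to 0.5 McFarland, then diluted 1:1000 in sterile water. Drug-free, sterility and DMSO controls were included. The visual read followed 3 days of static aerobic incubation at 37 °C in darkness.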

Test [2] concerns Staphylococcus aureus. The test can be described thus: Antimicrobial activity against methicillin-resistant Staphylococcus aureus 63718 after 24 hrs by broth microdilution method. Conditions: Staphylococcus aureus, 63718, 24 h. Summed up:
(§1)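 Colonies grown on nutrient agar with 5% ovine blood were suspended in PBS (pH 7.2–7.3), adjusted to 0.5 McFarland, and diluted 1:20 in Mueller–Hinton broth. Compounds were dissolved in DMSO (final ≤2.5%) and tested by NCCLS-modified broth microdilution with drug-free, sterility and broth+DMSO controls.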
On the technique in general: Dilution methods test growth across graded concentrations, often in twofold steps.

Test [3] has as its system Staphylococcus aureus. The test can be described thus: Antimicrobial activity against methicillin-resistant Staphylococcus aureus 630 after 24 hrs by broth microdilution method. Conditions: Staphylococcus aureus, 630, 24 h. The method in brief: as §1
Test [4] deals with Staphylococcus aureus. In words: Antimicrobial activity against methicillin-resistant Staphylococcus aureus 3202 after 24 hrs by broth microdilution method. As to conditions: Staphylococcus aureus, 3202, 24 h. The method in brief: as §1
Another test has as its system Mycobacterium marinum. In words: Antimycobacterial activity against Mycobacterium marinum CAMP 5644 after 21 days. As to conditions: CAMP 5644, 504 h. The method in brief: (§2)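 MIC by broth microdilution in Middlebrook 7H9 with ADC enrichment. Compounds were dissolved in DMSO. Inoculum: colonies in sterile water adjusted to 0.5 McFarland, then diluted 1:1000 in sterile water. Drug-free, sterility and medium+DMSO controls were included. Wells were read visually after static incubation in the dark.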

For test [5], the system named is Staphylococcus aureus. The test can be described thus: Antimicrobial activity against Staphylococcus aureus ATCC 29213 after 24 hrs by broth microdilution method. Conditions: ATCC 29213, 24 h. Summed up: (§3)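 Broth microdilution MIC in Mueller–Hinton broth, per modified NCCLS guidelines. Strains were grown on nutrient agar with 5% ovine blood. Colonies were suspended in PBS (pH 7.2–7.3), adjusted to 0.5 McFarland, then diluted 1:20 in MH broth. Compounds were in DMSO, ≤2.5% final. Drug-free, sterility and DMSO controls were included.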

Another test deals with Bacillus cereus. In words: Antimicrobial activity against Bacillus cereus ATCC 14579 after 24 hrs by broth microdilution method. As to conditions: ATCC 14579, 24 h. The method in brief:
as §3

The next test concerns Mycobacterium kansasii. In words: Antimycobacterial activity against Mycobacterium kansasii DSM 44162 after 7 days. As to conditions: DSM 44162, 168 h. The method in brief:
as §2

The subject of another test is Pasteurella multocida. The test can be described thus: Antimicrobial activity against Pasteurella multocida clinical isolate after 24 hrs by broth microdilution method. Summed up:
as §3

Another test deals with Clostridium perfringens. In words: Antimicrobial activity against Clostridium perfringens CNCTC 5770 after 24 hrs by broth microdilution method. Conditions: CNCTC 5770, 24 h. The method in brief:
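Colonies grown on blood agar (nutrient agar, 5% ovine blood) were suspended in PBS pH 7.2–7.3, set to 0.5 McFarland, and diluted 1:20 in MH broth for the final inoculum. Compounds were in DMSO (≤2.5% final), tested by NCCLS-modified microdilution with drug-free, sterility and DMSO controls.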

Values after ≈ are worked out from the molar mass of the structure shown.

As to `O=C(Nc1ccccc1)c1cc(Cl)ccc1O`, the MIC is 64.6 µM (≈ 16 µg/mL) in test [1]; 32.3 µM (≈ 8 µg/mL) in the test with Staphylococcus aureus [2]; 16.1 µM (≈ 4 µg/mL) against Staphylococcus aureus [3]; 16.1 µM (≈ 4 µg/mL) in the test with Staphylococcus aureus [4]; 64.6 µM (≈ 16 µg/mL) in the test on Mycobacterium marinum; 16.1 µM (≈ 4 µg/mL) with Staphylococcus aureus [5]. The MIC was 32.3 µM (≈ 8 µg/mL) with Bacillus cereus, 16.1 µM (≈ 4 µg/mL) in the test with Mycobacterium kansasii, 1.01 µM (≈ 0.25 µg/mL) against Pasteurella multocida and greater than 1030 µM with Clostridium perfringens.
Turning to `O=C(Nc1ccc(Cl)cc1)c1cc(Cl)ccc1O`, the MIC in test [1] was 28.4 µM (≈ 8 µg/mL); with Staphylococcus aureus [2] it was 56.7 µM (≈ 16 µg/mL); in the test with Staphylococcus aureus [3], 28.4 µM (≈ 8 µg/mL); with Staphylococcus aureus [4], 56.7 µM (≈ 16 µg/mL); against Mycobacterium marinum, 7.08 µM (≈ 2 µg/mL); in the test on Staphylococcus aureus [5], 28.4 µM (≈ 8 µg/mL). Also, the minimal inhibitory concentration (MIC) was 14.2 µM (≈ 4 µg/mL) in the test with Bacillus cereus, 7.08 µM (≈ 2 µg/mL) in the test on Mycobacterium kansasii, 3.54 µM (≈ 0.999 µg/mL) in the test on Pasteurella multocida and 14.2 µM (≈ 4 µg/mL) in the test on Clostridium perfringens.
As for `Cc1ccc(NC(=O)c2cc(Cl)ccc2O)cc1`, the MIC in test [1] was greater than 978 µM; in the test with Staphylococcus aureus [2], greater than 978 µM; in the test on Staphylococcus aureus [3], greater than 978 µM; in the test with Staphylococcus aureus [4] it was greater than 978 µM; against Mycobacterium marinum, 61.1 µM (≈ 16 µg/mL); against Staphylococcus aureus [5], greater than 978 µM. The MIC in the test on Bacillus cereus is 30.6 µM (≈ 8 µg/mL); in the test with Mycobacterium kansasii it was 30.6 µM (≈ 8 µg/mL); in the test on Pasteurella multocida it was 1.91 µM (≈ 0.5 µg/mL); in the test on Clostridium perfringens, greater than 978 µM.

A word on the MIC: it is the smallest concentration in the dilution series that meets the test's criterion for growth inhibition.
